pIC50: −log10 of the molar value. In brackets after ≈: the same amount, converted by molar mass. Entries after “also recorded” stand apart in the source; their conditions may differ. Read-outs that look alike come from different tables or passages of the source.
Legend:
[1] = biological target: T1, porcine pancreatic α-amylase (Sus scrofa, UniProt P00690); experiment: Inhibition of pancreatic alpha-amylase activity; format: biochemical
T1 sequence (P00690 16-511): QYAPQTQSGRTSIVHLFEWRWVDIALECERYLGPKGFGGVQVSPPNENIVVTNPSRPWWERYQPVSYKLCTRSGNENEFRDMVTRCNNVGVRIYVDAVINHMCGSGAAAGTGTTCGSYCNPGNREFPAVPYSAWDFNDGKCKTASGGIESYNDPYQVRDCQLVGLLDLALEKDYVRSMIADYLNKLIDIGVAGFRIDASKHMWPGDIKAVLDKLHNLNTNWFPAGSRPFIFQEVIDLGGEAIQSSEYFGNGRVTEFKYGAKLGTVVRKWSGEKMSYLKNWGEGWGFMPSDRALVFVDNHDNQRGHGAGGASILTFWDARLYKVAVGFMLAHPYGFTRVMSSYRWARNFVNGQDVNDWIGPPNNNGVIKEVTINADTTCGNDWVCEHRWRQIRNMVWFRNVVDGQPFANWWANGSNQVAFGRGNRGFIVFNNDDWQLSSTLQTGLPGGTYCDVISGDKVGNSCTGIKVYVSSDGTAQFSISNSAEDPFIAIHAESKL

[2] = biological target: rat intestinal α-glucosidase; experiment: Inhibition of rat alpha-glucosidase activity; format: biochemical; settings: for IC50 Rat α-glucosidase: 1 mM PNPG substrate, triplicate; for % inhibition of rat α-glucosidase: at 1.25 mg/ml
yeast α-glucosidase = yeast α-glucosidase (Saccharomyces cerevisiae, UniProt P53341); experiment: Inhibition of yeast alpha-glucosidase activity; format: biochemical
Chain of yeast α-glucosidase (P53341 whole entry): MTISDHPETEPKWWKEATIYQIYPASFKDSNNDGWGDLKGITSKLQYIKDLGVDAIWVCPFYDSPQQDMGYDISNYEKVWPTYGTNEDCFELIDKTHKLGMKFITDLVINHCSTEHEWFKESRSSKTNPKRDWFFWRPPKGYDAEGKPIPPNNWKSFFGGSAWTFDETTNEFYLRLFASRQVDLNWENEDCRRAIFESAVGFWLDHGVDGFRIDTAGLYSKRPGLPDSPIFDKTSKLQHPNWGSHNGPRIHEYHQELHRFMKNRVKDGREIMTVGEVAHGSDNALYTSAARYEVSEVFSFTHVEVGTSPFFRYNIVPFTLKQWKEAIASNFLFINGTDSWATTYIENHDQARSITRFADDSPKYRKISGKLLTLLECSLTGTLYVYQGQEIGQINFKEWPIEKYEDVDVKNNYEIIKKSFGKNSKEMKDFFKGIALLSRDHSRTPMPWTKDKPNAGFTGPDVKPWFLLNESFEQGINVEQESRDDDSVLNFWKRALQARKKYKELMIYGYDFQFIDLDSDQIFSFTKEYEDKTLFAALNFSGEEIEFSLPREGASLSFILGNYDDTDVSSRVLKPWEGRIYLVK

[3] = tested on: BT474 ductal carcinoma cells; experiment: MTT assay, BT474; format: cell-based; settings: Homo sapiens, BT-474, 48 h, read-out: IC50 BT474
Method in brief: (§1)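 Cells grown in RPMI 1640 with 5% fetal calf serum at 37°C, 5% CO2. Seeded 5,000 cells per well, 24 h, then test compound in DMSO added (vehicle DMSO, or water for the reference drug), 48 h at 37°C. MTT solution (5 mg/ml) added for 4 h, medium removed, formazan dissolved in DMSO plus 0.1 mol/l glycine, A540 read. Run in quadruplicate.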

[4] = tested on: SW 620 colon adenocarcinoma cells; experiment: MTT assay, SW 620; format: cell-based; settings: Homo sapiens, SW-620, 48 h, read-out: IC50 SW620
Method in brief: as §1

[5] = tested on: Kato-III gastric carcinoma cells; experiment: MTT assay, Kato-III; format: cell-based; settings: Homo sapiens, 48 h, read-out: IC50 Kato-III
Method in brief: as §1

[6] = tested on: Chago K-1 bronchogenic carcinoma cells; experiment: MTT assay, Chago K-1; format: cell-based; settings: Homo sapiens, ChaGo-K-1, 48 h, read-out: IC50 Chago-K1
Method in brief: as §1

[7] = tested on: WI-38 VA-13 subline 2RA lung fibroblast cells; experiment: MTT assay, normal lung fibroblast; format: cell-based, human
Method in brief: as §1

[8] = tested on: all tested cancer cell lines (BT474, Chago K-1, Hep-G2, Kato-III, SW 620); experiment: MTT assay, all tested cancer cell lines together; format: cell-based, human
Method in brief: as §1

[9] = tested on: Hep-G2 liver hepatoblastoma cells; experiment: MTT assay, Hep-G2; format: cell-based; settings: Homo sapiens, HepG2, 48 h, read-out: IC50 Hep-G2
Method in brief: as §1

α-glucosidase = settings: cited from earlier work
α-amylase = settings: cited from earlier work
[10] = tested on: CCD-986SK skin fibroblast cells; experiment: MTT assay, normal skin fibroblast; format: cell-based, human
Method in brief: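 Culture medium was Dulbecco's modified Eagle's medium, 37°C, 5% CO2. Cells were seeded at 5,000 per well for 24 h and exposed to test compound in DMSO for 48 h at 37°C. MTT (5 mg/ml solution) was added for 4 h, medium was removed, formazan was dissolved in DMSO with 0.1 mol/l glycine, and A540 was read. Run in quadruplicate.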

[11] = read-out: % inhibition of pancreatic α-amylase

SMILES: C[C@H]1O[C@H](O[C@H]2[C@H](O)[C@@H](O)[C@@H](O[C@H]3[C@H](O)[C@@H](O)C(O)O[C@@H]3CO)O[C@@H]2CO)[C@H](O)[C@@H](O)[C@@H]1N[C@H]1C=C(CO)[C@@H](O)[C@H](O)[C@H]1O (some centres unmarked) [Acarbose]
- inhibition at 156 µg/mL [1, 11]: 73.9%
- IC50 Rat α-glucosidase [2]: 449.3 µg/mL (≈ 696 µM)
- % inhibition of rat α-glucosidase [2]: 58.7%
- % inhibition of yeast α-glucosidase (yeast α-glucosidase; at 40 mg/ml): 73.9%

SMILES: O=c1c2cc(O)c(O)cc2oc2cc(O)c([C@@H]3O[C@H](CO)[C@@H](O)[C@H](O)[C@H]3O)c(O)c12 [Mangiferin, 1,3,6,7-Tetrahydroxyxanthone C2-ß-D-glucoside]
- IC50 [3]: > 200 µg/mL
- pIC50 [1]: 2.61
- inhibition at 5000 µg/mL [1, 11]: 95.6%
- IC50 [4]: > 200 µg/mL
- IC50 [5]: > 200 µg/mL
- IC50 [6]: > 200 µg/mL
- IC50 ([7]; Homo sapiens, WI-38 VA13, 48 h, read-out: IC50 Wi-38): > 200 µg/mL
- effect on survival of lung fibroblast normal cell line ([7]; at high dose, MTT): tended to increase the survival
- effect on % survival of tested cancer cells [8]: did not significantly affect % survival
- effect on % survival of tested cancer cells ([8]; listed as mangiferin): did not show significantly toxicity
- IC50 [9]: > 200 µg/mL
- IC50 α-glucosidase (α-glucosidase): 41.88 µg/mL (≈ 99.2 µM)
- IC50 α-amylase (α-amylase): 74.35 µg/mL (≈ 176 µM)
- IC50 Rat α-glucosidase [2]: 433.3 µg/mL (≈ 1030 µM)
- IC50 Rat α-glucosidase ([2]; listed as mangiferin): 430 µg/mL (≈ 1020 µM)
- % inhibition of rat α-glucosidase [2]: 92.6%
- inhibition at 2500 µg/mL (yeast α-glucosidase; read-out: % inhibition of yeast α-glucosidase): 93.3%
- IC50 ([10]; Homo sapiens, CCD-986Sk, 48 h, read-out: IC50 CCD): > 200 µg/mL
- effect on % survival of skin fibroblast normal cell line ([10]; MTT, listed as mangiferin): tended to increase the survival; also recorded: increased % survival of skin fibroblast

Source: publication PMC5288965 (Journal of Advanced Pharmaceutical Technology & Research, 2017)
